Compound activity deposited in PubChem BioAssay by several laboratories.
IEC-6 tox: counter-screen for KLF5 inhibitors: cytotoxicity in IEC-6 cells | IEC-6 cytotoxicity, luminescence viability | inhibition, % at 5 µM | 290,000 tested, 0.78% active | AID 1825
MT stabilize HCS: stabilizes microtubules in HeLa cells. HeLa tubulin immunostaining HCS, 24 h; share of cells brighter than vehicle mean+2SD. % tubulin-high responders, % at 10 µM. 200,000 tested, 0.83% active;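 active = plate Z-score above 3 for both tubulin-high and condensed-nucleus cell shares, with cell loss under 80%, at 10 µM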;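 also: anti alpha tubulin signal scored within the nucleus-defined area of each cell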
BaF3 parental: reduces parental Ba/F3 cell viability, JAK2V617F counter-screen; CellTiter-Glo ATP luminescence; inhibition, % at 5.6 µM; 220,000 tested, 1.1% active;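 active = inhibition above a per-campaign cutoff, the mean inhibition of all tested compounds plus 3 SD, cut at about 27% in these data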
b-catenin transl: alters nuclear translocation of beta-catenin in HeLa cells; immunofluorescence imaging; nuclear translocation activity, % at 5 µM; 190,000 tested, 0.3% active; AID 1665;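 active = nuclear translocation activity above 50% at 5 µM, with a well cell count of 50 or more; inconclusive = wells under 50 cells across six images, flagged as toxic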;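 also: per-cell ratio of nuclear to cytoplasmic median beta-catenin stain intensity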
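Test system: human HeLa cell line; Doses: 5 µM primary, 0.02–20 µM confirmation; Incubation: 24 h compound exposure, 37°C; Detection: beta-catenin immunofluorescence imaging with DAPI; Read-out: beta-catenin nuclear/cytoplasmic ratio, % activation.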
APP transl inh: APP translation inhibition | SH-SY5Y APP 5'UTR-luciferase reporter, luminescence | inhibition, % at 2 µM | 190,000 tested, 0.82% active;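 active = inhibition above a set limit, derived from the sample mean plus 3 SD, cut at about 45% in these data; inconclusive = one replicate passes the limit while the other fails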
Ba/F3 V617F tox: lowers viability of Ba/F3 cells expressing EpoR and JAK2V617F; ATP luminescence; inhibition, % at 5.6 µM; 220,000 tested, 1.1% active; AID 1446;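 active = inhibition above the campaign mean plus 3 SD over all tested compounds, cut at about 24% in these data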;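 also: cytokine-independent growth of Ba/F3 cells driven by EpoR plus mutant JAK2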
IEC-6 tox confirm: confirmation of cytotoxic compounds in rat IEC-6 intestinal epithelial cells; shares compounds with IEC-6 tox; IEC-6 rat intestinal epithelial viability, luminescence; inhibition, % at 5 µM; 1,900 tested, 63% active
Each line names hits and unclear results; the compound was inactive in the other large screens (follow-up assays come after a bar, where shown). An excerpt weighted towards active compounds, which were near 2.2% of everything screened. Rule as the data show it, unless noted: active = inhibition above about 22%; inactive = the rest.

Cc1ccc(Nc2nc(N/N=C\c3ccc4c(c3)OCO4)nc(N3CCOCC3)n2)cc1	IEC-6 tox 49 | IEC-6 tox confirm 67
COc1ccc(-n2c(-c3ccccc3)nnc2-c2ccc(Cl)cc2)cc1	none
CN1/C(=C/C=C(/C#N)C(N)=O)C(C)(C)c2ccccc21	IEC-6 tox 47, MT stabilize HCS 20, BaF3 parental 62, APP transl inh 68, Ba/F3 V617F tox 78 (no result: b-catenin transl) | IEC-6 tox confirm 44
Cc1ccc(CS(=O)(=O)c2ncc(Cl)c(C(=O)Nc3ccc(OC(F)F)cc3)n2)cc1	IEC-6 tox 31 (no result: MT stabilize HCS, BaF3 parental, b-catenin transl, APP transl inh, Ba/F3 V617F tox) | IEC-6 tox confirm inactive
COC(=O)CCNCCSc1nnc(-c2ccco2)n1Cc1ccccc1	none (no result: MT stabilize HCS, APP transl inh)
CCOc1ccc(S(=O)(=O)Nc2cc(OC)ccc2OC)cc1	IEC-6 tox 90, BaF3 parental 80, b-catenin transl 52, APP transl inh 93, Ba/F3 V617F tox 80 | IEC-6 tox confirm 62
O=C(OC1CCCCC1)c1ccc(NC(=O)c2ccco2)cc1	IEC-6 tox 32 | IEC-6 tox confirm 23
COC(=O)c1cn(C(=O)c2ccc(OC)cc2)c2ccccc12	IEC-6 tox 52 (no result: MT stabilize HCS, BaF3 parental, b-catenin transl, APP transl inh, Ba/F3 V617F tox) | IEC-6 tox confirm 34
O=C(Nc1ccc(OC(=O)c2ccco2)cc1)c1ccco1	none
COc1ccc(S(=O)(=O)Nc2cc(Cl)ccc2OC)cc1	IEC-6 tox 68, MT stabilize HCS 24, BaF3 parental 72, APP transl inh 87, Ba/F3 V617F tox 81 | IEC-6 tox confirm 53
COCCCNC(=S)Nc1cc2oc3ccccc3c2cc1OC	IEC-6 tox 34 (no result: MT stabilize HCS, BaF3 parental, b-catenin transl, APP transl inh, Ba/F3 V617F tox) | IEC-6 tox confirm 22
CCC1CCCCN1S(=O)(=O)c1ccc(NC(=O)c2ccncc2)cc1 (stereo not given)	none (no result: MT stabilize HCS, BaF3 parental, b-catenin transl, APP transl inh, Ba/F3 V617F tox)
COc1ccc(NS(=O)(=O)c2cccc(NC(=O)c3ccc(Cl)nc3)c2)cc1	IEC-6 tox 33, MT stabilize HCS 16, BaF3 parental 78, Ba/F3 V617F tox 63 | IEC-6 tox confirm inactive
CC(=O)N(c1ccc(Cl)cc1)c1cn(C(C)=O)c2ccccc12	none
COc1ccc(NC(=O)CSc2nc3n[nH]c(C)c3c(=N)n2-c2ccc(Cl)c(C)c2)cc1OC	none (no result: MT stabilize HCS, BaF3 parental, b-catenin transl, APP transl inh, Ba/F3 V617F tox)
CCOC(=O)c1ccc(NC2=CC(=O)CC(c3ccco3)C2)cc1 (stereo not given)	none
Cc1cccc(/C=N/Nc2cc(N3CCOCC3)nc(N3CCOCC3)n2)c1	IEC-6 tox 24 | IEC-6 tox confirm 94
Cc1ccc(C(C)C)c(OCc2ccc(C(=O)N/N=C/c3ccc(C(=O)O)cc3)cc2)c1	none (no result: MT stabilize HCS, APP transl inh)
c1ccc(CN2CCC(Nc3nc(-c4cccnc4)nc4ccccc34)CC2)cc1	IEC-6 tox 24 | IEC-6 tox confirm inactive
CCC1CCCCN1S(=O)(=O)c1ccc(NC(=O)c2nc(S(C)(=O)=O)ncc2Cl)cc1 (stereo not given)	IEC-6 tox 94 (no result: MT stabilize HCS, BaF3 parental, b-catenin transl, APP transl inh, Ba/F3 V617F tox) | IEC-6 tox confirm inactive
CCOC(=O)C1CCN(C(=O)Cn2cnc3sc(C)c(S(=O)(=O)N4CCOCC4)c3c2=O)CC1	none (no result: MT stabilize HCS, BaF3 parental, b-catenin transl, APP transl inh, Ba/F3 V617F tox)
O=C1C(Cl)=C(NCCN2CCOCC2)C(=O)c2ccccc21	IEC-6 tox 33 (no result: MT stabilize HCS, BaF3 parental, b-catenin transl, APP transl inh, Ba/F3 V617F tox) | IEC-6 tox confirm inactive
CC(=O)N1CCN(CC(=O)Nc2cccc(S(=O)(=O)N3CCCCCC3)c2)CC1	none
CC(=O)c1c(-c2ccccc2)c2cc(Cl)ccc2n(C)c1=O	IEC-6 tox 22 (no result: MT stabilize HCS, BaF3 parental, b-catenin transl, APP transl inh, Ba/F3 V617F tox) | IEC-6 tox confirm inactive
Cc1oc2c(c1C(=O)NCc1cccnc1)C(=O)c1ccccc1C2=O	IEC-6 tox 102, BaF3 parental 101, b-catenin transl inconclusive, APP transl inh 95, Ba/F3 V617F tox 94 | IEC-6 tox confirm 105
CCS(=O)(=O)c1ncc(Cl)c(C(=O)Nc2ccc(S(=O)(=O)N3CCCC(C)C3)cc2)n1 (stereo not given)	IEC-6 tox 101 (no result: MT stabilize HCS, BaF3 parental, b-catenin transl, APP transl inh, Ba/F3 V617F tox) | IEC-6 tox confirm inactive
O=C(O)c1ccc2noc(-c3ccccc3)c2c1	none
CCS(=O)(=O)c1ncc(Cl)c(C(=O)Nc2ccc(C)cc2)n1	IEC-6 tox 75 (no result: MT stabilize HCS, BaF3 parental, b-catenin transl, APP transl inh, Ba/F3 V617F tox) | IEC-6 tox confirm 42
Clc1ccc(OCCN2CCN(c3ncnc4sccc34)CC2)cc1	IEC-6 tox 26, BaF3 parental 73, Ba/F3 V617F tox 66 | IEC-6 tox confirm inactive
CCOC(=O)COc1ccc2c(c1)c(C(C)=O)c(C)n2-c1ccc(OC)cc1	none (no result: MT stabilize HCS, BaF3 parental, b-catenin transl, APP transl inh, Ba/F3 V617F tox)
N#CC1=C2SCC(O)(c3ccccc3)N2C(=O)CC1c1ccccc1 (stereo not given)	IEC-6 tox 77, MT stabilize HCS 34, BaF3 parental 79, APP transl inh 92, Ba/F3 V617F tox 82 | IEC-6 tox confirm 60
